Experimental findings from ChEMBL document CHEMBL1140443, “Inhibitors of apoptosis in lymphocytes: synthesis and biological evaluation of compounds related to pifithrin-alpha” (J Med Chem, 2005) are described below.

Structures are written as SMILES.

Experiment [1] in a line: Concentration for 95% confidence interval (CI) in dexamethasone-induced mice thymocytes; range 0.11-1.08 uM. The class given is functional, Mus musculus. The gist of the method:
(§1)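 Thymocytes from young C57Bl/6 mice, cultured at 37 °C in 5% CO2 in RPMI 1640 with 10% FBS and penicillin/streptomycin, plated at 10⁷ cells/mL. Cells were preincubated 30 min with graded compound concentrations (DMSO stock), then given 5 μM dexamethasone for 6 h. Cells were stained 30 min with 40 nM DiOC6 and 5 μg/mL PI and read by flow cytometry; DiOC6-high/PI-low cells were scored viable. EC50 was taken from a nonlinear one-site fit, with its 95% confidence interval.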

Experiment [2] is filed under the species Mus musculus. Kind of experiment: Average percent survival of C57Bl/6 mice thymocytes from Dexamethasone (5 uM) induced apoptosis at 10 uM.
The species named for experiment [3] is Mus musculus. The experiment in a line: Concentration required to inhibit dexamethasone-induced death of mice thymocytes. The class given is functional, organism-based. The method, boiled down: as §1
Experiment [4] in a line: Concentration for 95% confidence interval (CI) in dexamethasone-induced mice thymocytes; range 1.51-2.24 uM. It is filed as functional, Mus musculus. The method, boiled down: as §1
The nature of experiment [5]: Concentration for 95% confidence interval (CI) in dexamethasone-induced mice thymocytes; range 3.45-4.69 uM. It is filed as functional, Mus musculus. The method, boiled down: as §1
Experiment [6] can be described thus: Concentration for 95% confidence interval (CI) in dexamethasone-induced mice thymocytes; range 0.94-1.82 uM. It is filed as functional, Mus musculus. The gist of the method:
as §1

Experiment [7] in a line: Concentration for 95% confidence interval (CI) in dexamethasone-induced mice thymocytes; range 4.08-8.01 uM. The class given is functional, Mus musculus. The method, boiled down: as §1
The nature of experiment [8]: Concentration for 95% confidence interval (CI) in dexamethasone-induced mice thymocytes; range 1.76-2.98 uM. It is filed as functional, Mus musculus. The gist of the method: as §1

For the molecule `c1ccc2c(c1)sc1nc(-c3ccc(N4CCCC4)cc3)cn12`, in experiment [1], the CI was found to be 1.08 µM. For the same molecule, the Survival in the experiment listed under Mus musculus [2] is reported as 78%. For the same molecule, in the experiment filed under Mus musculus [3], the EC50 (usually the concentration giving half of the maximal effect) turned out to be 350 nM.

Regarding `CCN(CC)c1ccc(C(=O)Cn2c3c(sc2=N)CCCC3)cc1`, the CI in experiment [4] came to 2.24 µM. The molecule also had a Survival in the experiment filed under Mus musculus [2] of 70%. Moreover, in the experiment filed under Mus musculus [3], the EC50 turned out to be 1840 nM.

`c1ccc2cc(-c3ccc(-c4cn5c(n4)sc4ccccc45)cc3)ccc2c1` registered a Survival in the experiment listed under Mus musculus [2] of 75%. For the same molecule, in experiment [5], the CI amounted to 4.69 µM. Moreover, the EC50 in the experiment filed under Mus musculus [3] is 4020 nM.

`N=c1sc2c(n1CC(=O)c1ccc(N3CCCC3)cc1)CCCC2` showed a Survival in the experiment filed under Mus musculus [2] of 77%. The molecule further gave a concentration giving a half-maximal response (EC50) in the experiment listed under Mus musculus [3] of 1310 nM. The same molecule returned a CI in experiment [6] of 1.82 µM.

Consider `N=c1sc2c(n1CC(=O)c1ccccc1Cl)CCCC2`, for which the Survival in the experiment filed under Mus musculus [2] stood at 65%. Further, the EC50 in the experiment filed under Mus musculus [3] was 5720 nM. This molecule had a CI in experiment [7] of 8.01 µM.

In the experiment listed under Mus musculus [2], `N=c1sc2c(n1CC(=O)c1ccc(-c3ccccc3)cc1)CCCC2` had a Survival of 65%. In the experiment listed under Mus musculus [3], it took 2290 nM to reach a half-maximal effect (EC50). Moreover, the CI in experiment [8] came out at 2.98 µM.
